The record followed here is ChEMBL document CHEMBL1125263, “Streptonigrin and related compounds. 5. Synthesis and evaluation of some isoquinoline analogues” (J Med Chem, 1991).

Values after ≈ are worked out from the molar mass of the structure shown.

What is called MIC is the lowest concentration that inhibits growth of the organism. A high value points to a need for much substance.

Assay [1] concerns Bacillus subtilis. The experiment in a line: In vitro antibacterial activity measured against Bacillus subtilis and relative potency expressed with respect to streptonigrin. Type of assay: functional. A digest of the protocol:
(§1)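 Agar disc-diffusion plates seeded with B. subtilis spores, six discs per plate, incubated at 37 °C for 20 h. Zones of inhibition measured and averaged over four replicates. Zone diameter varied linearly with log concentration. Slopes were fitted by regression, with standard errors of the slope calculated.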

In assay [2] the test system is Bacillus subtilis. The experiment in a line: Antibacterial activity against Bacillus subtilis and values were expressed as standard error for slope. Type of assay: functional. In a few lines:
as §1

The test system of assay [3] is Bacillus subtilis. In words: In vitro antibacterial activity against Bacillus subtilis. Type of assay: functional.
Assay [4] has as its system Lepidium sativum. In words: In vitro root inhibition activity using seedlings of Lepidium sativum. Type of assay: functional, organism-based. In a few lines: (§2)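 Cress (L. sativum) seeds soaked in water 15–20 min, germinated on 0.6% agar at 27 °C in the dark for 24 h until radicles were ca. 1 cm. DMSO solutions (2000–40 μg/mL stocks, 200 μL per 20 mL agar) were set in 0.6% agar; DMSO-only controls. Eight seedlings per plate, 24 h at 27 °C in the dark. New root growth measured, duplicate runs (16 seedlings). %I = 1 − (T/C) × 100; probit analysis and linear regression gave I50.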

Assay [5] has as its system Lepidium sativum. In words: In vitro root inhibition activity measured using seedlings of Lepidium sativum, and relative potency expressed with respect to streptonigrin. Type of assay: functional. A digest of the protocol:
as §2

For `COC1=C(N)C(=O)c2c(ccnc2-c2cccc([N+](=O)[O-])c2)C1=O`, the Relative potency in the assay on Bacillus subtilis [1] was 0.26; in the assay with Lepidium sativum [5], 1.96. The same molecule displayed a Slope in the assay with Bacillus subtilis [2] of 4.93. In the assay with Bacillus subtilis [3], this molecule displayed an MIC of 5.2 µM (≈ 1.69 µg/mL). The molecule further registered an I50 in the assay on Lepidium sativum [4] of 6.43 nM ml-1.

Take `COC1=C(N)C(=O)c2nc(-c3ccccn3)ccc2C1=O`: the Relative potency is listed as 0.1 with Bacillus subtilis [1] and 1.37 in the assay on Lepidium sativum [5]. The molecule also registered a Slope with Bacillus subtilis [2] of 10.23. Inhibition of growth in the assay on Bacillus subtilis [3] (MIC) required 14.1 µM (≈ 3.97 µg/mL). Besides, the I50 in the assay on Lepidium sativum [4] was 9.18 nM ml-1.

With `COC1=C(N)C(=O)c2c(ccnc2-c2ccc(N)cc2)C1=O`, the Relative potency worked out at 0.04 in the assay on Bacillus subtilis [1] and 0.82 in the assay on Lepidium sativum [5]. Besides, the Slope in the assay with Bacillus subtilis [2] is 12.64. In the assay with Bacillus subtilis [3], this molecule registered a minimal inhibitory concentration (MIC) of 35.8 µM (≈ 10.6 µg/mL). Also, the I50 in the assay with Lepidium sativum [4] is recorded as 15.49 nM ml-1.

Regarding `C/N=C1\C(=O)c2ccnc(-c3ccccc3[N+](=O)[O-])c2C(O)=C1Br`, the Relative potency with Bacillus subtilis [1] amounted to 0.2; in the assay on Lepidium sativum [5] it was 1.3. This molecule displayed a Slope in the assay with Bacillus subtilis [2] of 5.21. The minimum inhibitory concentration (MIC) against Bacillus subtilis [3] amounted to 6.76 µM (≈ 2.62 µg/mL). In the assay with Lepidium sativum [4], this molecule came in with an I50 of 10 nM ml-1.

Turning to `COC1=C(N)C(=O)c2c(ccnc2Cc2ccccc2)C1=O`, the Relative potency is listed as 0.09 with Bacillus subtilis [1] and 0.92 in the assay with Lepidium sativum [5]. In the assay with Bacillus subtilis [2], this molecule registered a Slope of 11.31. Further, the lowest concentration to inhibit growth in the assay on Bacillus subtilis [3] (MIC) was 16 µM (≈ 4.71 µg/mL). The same molecule displayed an I50 with Lepidium sativum [4] of 13.7 nM ml-1.

As for `C/N=C1\C(=O)c2ccnc(Cc3ccccc3)c2C(O)=C1Br`, the Relative potency with Bacillus subtilis [1] is reported as 0.09; with Lepidium sativum [5], 0.42. The same molecule came in with a Slope in the assay on Bacillus subtilis [2] of 11.31. For the same molecule, the lowest concentration to inhibit growth in the assay on Bacillus subtilis [3] (MIC) was 16 µM (≈ 5.72 µg/mL). Also, in the assay on Lepidium sativum [4], the I50 is on record as 30.05 nM ml-1.

`COC1=C(N)C(=O)c2c(ccnc2-c2ccc([N+](=O)[O-])cc2)C1=O`: in the assay with Lepidium sativum [4], the I50 came to 9.41 nM ml-1. In the assay on Lepidium sativum [5], this molecule came in with a Relative potency of 1.34.

In the case of `COC1=C(N)C(=O)c2nc(-c3nc(C(=O)O)c(C)cc3N)ccc2C1=O`, the figures for the Relative potency in the assay with Bacillus subtilis [1] and in the assay with Lepidium sativum [5] were 5.48 and 2.3, respectively. Moreover, in the assay on Bacillus subtilis [2], the Slope is recorded as 4.75. The MIC against Bacillus subtilis [3] was found to be 0.25 µM (≈ 0.0886 µg/mL). Besides, in the assay on Lepidium sativum [4], the I50 worked out at 5.5 nM ml-1.

On to `COC1=C(N)C(=O)c2c(ccnc2-c2ccccc2)C1=O`, for which the values for the Relative potency in the assay with Bacillus subtilis [1] and in the assay with Lepidium sativum [5] were 0.05 and 1.12, respectively. In the assay on Bacillus subtilis [2], the Slope was determined as 14.78. The minimum inhibitory concentration (MIC) with Bacillus subtilis [3] is 27.2 µM (≈ 7.62 µg/mL). In the assay on Lepidium sativum [4], this molecule returned an I50 of 11.25 nM ml-1.

Regarding `COC1=C(N)C(=O)c2c(ccnc2-c2ccccc2[N+](=O)[O-])C1=O`, the Relative potency was found to be 0.15 in the assay on Bacillus subtilis [1] and 2.09 in the assay on Lepidium sativum [5]. The molecule also displayed a Slope in the assay on Bacillus subtilis [2] of 10.3. For the same molecule, the MIC against Bacillus subtilis [3] was 9 µM (≈ 2.93 µg/mL). The same molecule displayed an I50 in the assay with Lepidium sativum [4] of 6.03 nM ml-1.

With `COC1=C(N)C(=O)c2c(ccnc2-c2cccc(N)c2)C1=O`, the Relative potency in the assay on Bacillus subtilis [1] is 0.04; in the assay with Lepidium sativum [5] it was 0.57. For the same molecule, the Slope in the assay on Bacillus subtilis [2] came to 11.7. This molecule returned a minimal inhibitory concentration (MIC) in the assay with Bacillus subtilis [3] of 33.4 µM (≈ 9.86 µg/mL). This molecule also yielded an I50 in the assay with Lepidium sativum [4] of 22.37 nM ml-1.

Regarding `COC1=C(N)C(=O)c2c(ccnc2-c2ccccc2N)C1=O`, the values for the Relative potency in the assay with Bacillus subtilis [1] and with Lepidium sativum [5] were 0.08 and 0.19, respectively. The Slope with Bacillus subtilis [2] is 9.2. Also, the MIC in the assay on Bacillus subtilis [3] was found to be 17.2 µM (≈ 5.08 µg/mL). In addition, the I50 in the assay with Lepidium sativum [4] turned out to be 65 nM ml-1.

For the molecule `COC1=C(N)C(=O)c2c(ccnc2-c2ccccn2)C1=O`, the Relative potency amounted to 0.03 in the assay on Bacillus subtilis [1] and 0.99 in the assay on Lepidium sativum [5]. Besides, in the assay with Bacillus subtilis [2], the Slope came out at 12.37. This molecule also displayed a minimal inhibitory concentration (MIC) with Bacillus subtilis [3] of 39.3 µM (≈ 11.1 µg/mL). For the same molecule, in the assay on Lepidium sativum [4], the I50 is given as 12.7 nM ml-1.

Regarding `COC1=C(N)C(=O)c2nc(-c3nc(C(=O)O)c(C)c(-c4ccc(OC)c(OC)c4O)c3N)ccc2C1=O` [STREPTONIGRIN], the Relative potency with Bacillus subtilis [1] and in the assay on Lepidium sativum [5] was 1 in each case. The molecule further yielded a Slope with Bacillus subtilis [2] of 5.51. This molecule also came in with an MIC with Bacillus subtilis [3] of 1.37 µM (≈ 0.694 µg/mL). Besides, the I50 in the assay with Lepidium sativum [4] was 12.65 nM ml-1.
